According to the EternaBench riboswitch data:

System: MS2 coat protein
Test: apparent Kd, MS2 coat protein; higher = weaker binding; RNA-MaP array; FMN 200 µM where present
How it was run: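 Designs on Illumina sequencing-chip clusters, transcribed by stalled E. coli RNA polymerase, were exposed to SNAP-549-labelled MS2 coat protein in doubling steps from 0.7 or 1.5 nM up to 3 µM, without and then with constant ligand. The buffer held 100 mM Tris-HCl pH 7.5, 80 mM KCl, 4 mM MgCl2, BSA, DTT, yeast tRNA and Tween-20. Apparent Kd values are medians of filtered per-cluster binding-curve fits to green signal normalised to red-channel RNA signal and control-cluster median Fmax.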

[1] = designed as: ON switch for flavin mononucleotide, no ligand
[2] = ligand present: flavin mononucleotide, designed as: ON switch for flavin mononucleotide
[3] = designed as: OFF switch for flavin mononucleotide, no ligand
[4] = ligand present: flavin mononucleotide, designed as: OFF switch for flavin mononucleotide

Sequence | apparent Kd [1] | apparent Kd [2] | apparent Kd [3] | apparent Kd [4]
UAGUGAUUGCAAGGAUAUGCUUAUGUUUAAUUUUAUUUAUUAUCUAACAUGAGGAUCACCCAUGUGCAGAAGGUGCUUGAUUUG | 63.4 nM | 53.4 nM | – | –
AAAUAGUUACAGAAGGGCAUUUAUAAUUAUCAUUACUCUUACUAUGUUUGCAGGAUAUGUUUAACAUGAGGAUCACCCAUGUAC | 20.4 nM | 14.1 nM | – | –
ACGGCAAUCGAAGGAUAUGGUUACAUGAGGAUCACCCAUGUCUAGGGUCUAAUUAGGUAUAACUACCAGAAGGUCGAAGGCCUA | – | – | 67.6 nM | 72.5 nM
GUCAGCUCGUGAGGAUAUACAACACUGCUUCGGCAGUGUAUUAAGAUCACAUGAGGAUCACCCAUGUAGAAGGCAUGAGCUGAU | – | – | 14.9 nM | 297 nM
CCCACGUGUGCAGGAUAUCCCACGAGCACAACAUGAGGAUCACCCAUGUACCUGAGUCUCGGAACGGAGAAGGGUACAUGUUAU | 72.4 nM | 69.1 nM | – | –
UUUUUGCUAUAUACAUGAGGAUCACCCAUGUCCACUGACAGACAGGAUAUCCUUAGAAACUAGCAGGAGAAGGGUCAGUCAUAC | 487 nM | 69 nM | – | –
UGUCGGAGCAGAGGAUAUUACAUGAGGAUCACCCAUGUAGGUACCAAUAGCUGGAAACAGCAAUGUAAGAAGGCUGCUCCGACA | – | – | 280 nM | 408 nM
AUAAGUCGAGGAUAUACAAAAUGCUAGCGAAAGCUAGCAUAACAUGAGGAUCACCCAUGUAGAAGGCGACAAUA | – | – | 24.5 nM | 26.1 nM
AUCAGCUCGUCAGGAUAUACGUCACUGCGUCAGCAGUGUGGUAAGAUCACAUGAGGAUCACCCAUGUAGAAGGGACGAACUGAU | – | – | 13.6 nM | 292 nM
UCGAGUCAUGAGAAGGGCUGAUGUUACAUGAGGAUCACCCAUGUCAUGGGCAGGAUAUCAUUGACACGGCUGUACCUUUCUUAC | 149 nM | 29.4 nM | – | –
GACUGGGCAGGAUAUACAUGAGGAUCACCCAUGUGUCUGCGUCAGGCACGUGUAGACGGUAGAAGGGCCUACAC | – | – | 11.6 nM | 13.6 nM
GUUGCUUUCCGAGGAUAUUCCGGGCGUGGCUAUACAUGAGGAUCACCCAUGUGGCGGCCGCCUAGGGAGAAGGCGGGCUGCUUC | 15.9 nM | 15.7 nM | – | –
GUUUUCGCGUGAGGAUAUGCUCGCAUUUCAAGAGCAGAAGGUAUGUCUAUAGACAUGAGGAUCACCCAUGUAUUUAUCAUUGAA | 226 nM | 160 nM | – | –
AUGUCUCUAGGAUAUUAGCGGAUCUACAUGAGGAUCACCCAUGUCGUGUCGCAGAUGUGCUGAGAAGGAGAGCACA | – | – | 15.2 nM | 19 nM
UUUGACCUAGGAUAUACAUGAGGAUCACCCAUGUUCCGGUGGGUUAACGACAACCUCAGUAGAAGGAGGAGCUU | – | – | 31.8 nM | 58.9 nM
CCAGUGUCAGGAUAUAUCACAAAGAACCCAACCGGGCUUUGGUAGAAGGGACAUGAGGAUCACCCAUGUUGUUU | – | – | 30.9 nM | 44 nM
CGGCAUCAUGUAGGAUAUGCGUGGCGAAGCUAUGCAGAAGGACAUGAGGAUCACCCAUGUCUUACCUAGCGUACUAGGUUGCCG | – | – | 6.37 nM | 16.1 nM
UAUAAACAUGAGGAUCACCCAUGUGAGGAUAUCUAAACCAGAGCGGAUCUCUGGCCCAAGAGAAGGUGCAUGGU | – | – | 34.6 nM | 146 nM
AAAUAGUUAGGAUAUACAUGAGGAUCACCCAUGUAGGGUUCAGUCAUGCAGAAAAUGCGUAGAAGGAACUAUCC | – | – | 18.4 nM | 16.7 nM
GCCAUCGUAUGAGGAUAUGGCACCGAAACGGUGCCAGAAGGCAUGUCAAUAGACAUGAGGAUCACCCAUGUGUUAUCGAUGGCC | 84.9 nM | 11.7 nM | – | –
ACAUUGUUAGGAUAUGCUGCUCGUCACUUGCGUGAUGAGUAGCAGAAGGAACAUGAGGAUCACCCAUGUAAAGA | – | – | 33.7 nM | 56.1 nM
CUUUUGUGAGGAUAUCAGUAGUAAAUAAUUAAAAUUACUACUGAGAAGGCACAUGAGGAUCACCCAUGUUCCUC | – | – | 42.2 nM | 284 nM
AACUCACAUGAGGAUCACCCAUGUGAGGAUAUAUUGUUAUGGAUGUUAUUUUGUAGUGGUAGAAGGCGCGUGAU | – | – | 15.3 nM | 15.2 nM
GUCAGCUCGUGAGGAUAUACAACACUGCUUCGGCAGUGUAUUAAGAACACAUGAGGAUCACCCAUGUAGAAGGCACGAGCUGAU | – | – | 4.92 nM | 6.08 nM
UGUCGGAGCAGAGGAUAUACAUGAGGAUCACCCAUGUAAUAAAGUGAAGCCUGGAAACAGGCAAUGUAGAAGGUUGCUCCGACA | – | – | 7.2 nM | 31.5 nM
CCAGGCUGUGUGAGGAUAUGCUGGUCCUUGGAUCAGCAGAAGGCACAUGAGGAUCACCCAUGUGAGUAGCUUGG | – | – | 16.2 nM | 62.2 nM
UUGUUAUAUGUAGGAUAUGCAUAUUAUUAUUAUGCAGAAGGACAUGAGGAUCACCCAUGUAUAUUAUUAUUAUAUAUUAUAUAU | – | – | 28.3 nM | 41.6 nM
AGAGACUUGGGAGGAUAUGCCUGAUGGACACGGGCAGAAGGCCCAAACAUGAGGAUCACCCAUGUAUCUACGCCUUGAACGGGC | 236 nM | 17.7 nM | – | –

Sequence | apparent Kd [1] | apparent Kd [2] | apparent Kd [3] | apparent Kd [4]
AAACCGCAAGGAUAUUGUGGCGCUGACAUGAGGAUCACCCAUGUGGUGCUAGUCCCGCUGCGAGAAGGUGUGUAAA | – | – | 12.4 nM | 26.8 nM
CAGCUGAAUGUGAGGAUAUUACGAGCUGCGGCUCGUGAGAAGGCACAUGAGGAUCACCCAUGUCUCAACAGCUG | – | – | 37.2 nM | 741 nM
UGGACCGAGCUGUCGGUUGACUCGAAGGAUAUGACAUGAGGAUCACCCAUGUGGGAUCUAAAUUGUCAGAAGGUUGGUUCUGGG | – | – | 641 nM | 276 nM
UAACCGUGAGGAUAUACAUGAGGAUCACCCAUGUAGCAAGCUACGUAACCCACCAUAUGUAGAAGGCACUAGGU | – | – | 73.1 nM | 47.6 nM
AACCUAAAACAGAAGGCCAAAUACAUGAGGAUCACCCAUGUCGAAUCAUGGAGGAUAUGUUAUUAAUUACUCGCAGAUGAGUGC | 70 nM | 7.49 nM | – | –
CACGUCCUCACAGGAUAUGCUGGACUUUGUCCAGCAGAAGGGUGACAUGAGGAUCACCCAUGUAAAAGGACGUGUAUAUUUAAU | 515 nM | 41.5 nM | – | –
AAUAAUAAGGAGGAUAUCGUAUCGGAGACGAUACGAGAAGGCUUAACAUGAGGAUCACCCAUGUUCCUCAAUAA | – | – | 35 nM | 76.7 nM
CGGCGGAAAGGAUAUGCAGUUAUAUCAAAAUGUGGGCCACGACAUGAGGAUCACCCAUGUAGAAGGUUCAGCCG | – | – | 16 nM | 13.4 nM
UUGAUAAAUUAGAAGGCGAGAUAAAAUACAAUAAACAUGAGGAUCACCCAUGUGUACCCAUGUUUUGAGGAUAUAGACAUUUAU | 922 nM | 399 nM | – | –
GCAAAGCCUGACAUGAGGAUCACCCAUGUUAGAUUGUUAUGUCAGGAUAUUGUCUAGACCCUAGACAAGAAGGGAUGCUUUGCA | 472 nM | 29.1 nM | – | –
CUCCUCGAAGGAUAUACUGUGGAUCAUAAGUCAGGGAGGUUACAUGAGGAUCACCCAUGUAGAAGGUCGAGGUG | – | – | 67.2 nM | 428 nM
CCAUGACAAAGUCAUGGAAUACGAACAUGAGGAUCACCCAUGUAGGAUAUGCUACUCAAAGAGUAGCAGAAGGACAUGUGUCUU | – | – | 29.9 nM | 156 nM
GCGAAUAAGUGAGGAUAUACAUAAUUUAUAACUGUAGAAGGCACAAACCUCAAGACAUGAGGAUCACCCAUGUGAAAUAUCGCU | – | – | 31 nM | 81.8 nM
AGUAAGAUGCAGAAGGUGUUAGCUAGAGCUACGACAUGAGGAUCACCCAUGUACUCAAAACCGUACAAGGAUAUGCAUCUUACA | 9.55 nM | 6.26 nM | – | –
GCCAUCCUAUGAGGAUAUGACACCGAAACGGUGUCAGAAGGCAUGUCGAUAGACAUGAGGAUCACCCAUGUUUACAGGAUGGCA | 132 nM | 22 nM | – | –
AGAUCUCAAUAAGAUCCAAUACGAACAUGAGGAUCACCCAUGUAGGAUAUGCUAGAAGUAGAGUAGCAGAAGGACAAUUACCUU | – | – | 19.9 nM | 19.7 nM
UGGUACAACGGAGGAUAUCAUGUAAAUACAUGAGGAUCACCCAUGUCGUACGAGAGUACGGAGAUUGAGAAGGCCGUUGUACCU | 25.7 nM | 16.1 nM | – | –
UGGUACUACGGAGGAUAUGGGAAGAUACAUGAGGAUCACCCAUGUUUAAGAAUGCCGAGAGGCAACUAGAAGGCCCUAGUACCU | 401 nM | 25.2 nM | – | –
GAAGCAUGCAAUAACAUGAGGAUCACCCAUGUGAAAACACGUGAGGAUAUUGAUCUGAAGAAGAUCGAGAAGGCACCGUGCUAA | 13.4 nM | 9.92 nM | – | –
GUUACACAUGAGGAUCACCCAUGUAAGGAUAUGCUGCGGUCGCGCUGACGUGACUGCAGCAGAAGGUACAAAUG | – | – | 77.4 nM | 92.1 nM
UUCAGCUCGUGAGGAUAUACAUGUGCUGGAAACAGCACUAAAGAUUUCACAUGAGGAUCACCCAUGUAGAAGGCACGAGCUGAG | – | – | 16.2 nM | 39.4 nM
UGUGAGUUGAUGUUAGAUAGGAGUACAUGAGGAUCACCCAUGUAGGAUAUUCAAAGACGAAGAUAGAAGAAGGACAUAGGUUUC | – | – | 21.4 nM | 18.1 nM
ACAUGCAUAGCGAUAUGAUCGAGAGAUCAUGUCGCUAAAGUUAGAAGGACAUGAGGAUCACCCAUGUAGGAUAUGGGAGCAUGA | 43.1 nM | 9.96 nM | – | –
UUACAGUGCGGGUAGGAUAUGUAGGGUGGUACAUGAGGAUCACCCAUGUAUCCACCCUUCGACCGGCAGAAGGGCCUGUCACUGC | 14.3 nM | 14.3 nM | – | –
UAAAUACAUGAGGAUCACCCAUGUGAGGAUAUCCGAUGAUUCGGAGAAAUGACCCGUUGGAGAAGGCAUAGGGC | – | – | 30.8 nM | 22.7 nM
UCUACAUAAAUUCAUCAAUACAGAAAGGAUAUGAAAUACAUGAGGAUCACCCAUGUUCAUGGGAAUUAGAAGGUUCAAUUAGCC | – | – | 133 nM | 84.6 nM
ACAAAUGGAGGAUAUACAUGAGGAUCACCCAUGUAUAUCCUACAUAUGUGAUAAAAAUGUAGAAGGCCAUUUGA | – | – | 11.6 nM | 10.8 nM
